Data reported in ChEMBL document CHEMBL1781959, “Synthesis and in vitro antitumor activity of substituted quinazoline and quinoxaline derivatives: search for anticancer agent” (Eur J Med Chem, 2011).

What was measured:
[1] = system: HL-60(TB); test: Growth inhibition of human HL-60(TB) cells after 48 hrs by SRB assay; type: functional; details: HL-60, 48 h
[2] = system: MOLT-4; test: Growth inhibition of human MOLT4 cells after 48 hrs by SRB assay; type: functional; details: MOLT-4, 48 h
Outline: (§1)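 NCI 60-panel five-dose assay at 0.01, 0.1, 1, 10 and 100 μM. Cells in RPMI 1640 with 5% FBS and 2 mM L-glutamine, preincubated 24 h, with time-zero plates TCA-fixed. Drug exposure 48 h at 37 °C. Read by SRB staining at 515 nm. GI50 is the concentration where [(Ti−Tz)/(C−Tz)]×100 = 50, taken from log concentration versus % growth curves.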

[3] = Growth inhibition of human […] cells after 48 hrs by SRB assay; type: functional; outline: as §1
[4] = system: NCI-H23; test: Growth inhibition of human NCI-H23 cells after 48 hrs by SRB assay; type: functional; details: NCI-H23, 48 h; outline: as §1
[5] = system: NCI-H460; test: Growth inhibition of human NCI-H460 cells after 48 hrs by SRB assay; type: functional; details: NCI-H460, 48 h; outline: as §1
[6] = system: NCI-H522; test: Growth inhibition of human NCI-H522 cells after 48 hrs by SRB assay; type: functional; details: NCI-H522, 48 h; outline: as §1
[7] = system: SNB-75; test: Growth inhibition of human SNB75 cells after 48 hrs by SRB assay; type: functional; details: SNB-75, 48 h
Outline: (§2)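 NCI-60 panel cells grown in RPMI 1640 with 5% FBS and 2 mM L-glutamine, then seeded at 5000–40,000 cells/well by doubling time and preincubated for 24 h. Compound in DMSO was tested either at 10^-5 M alone or at 0.01–100 μM in five doses, for 48 h at 37 °C. Cells were fixed with cold TCA (10% final), stained with SRB, and read at 515 nm. GI50 was taken from % growth relative to time-zero and control wells.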

[8] = system: U-251; test: Growth inhibition of human U251 cells after 48 hrs by SRB assay; type: functional; details: U-251, 48 h; outline: as §2
[9] = system: SK-MEL-5; test: Growth inhibition of human SK-MEL-5 cells after 48 hrs by SRB assay; type: functional; details: SK-MEL-5, 48 h; outline: as §2
[10] = system: UACC-257; test: Growth inhibition of human UACC257 cells after 48 hrs by SRB assay; type: functional; details: UACC-257, 48 h; outline: as §2
[11] = system: IGROV-1; test: Growth inhibition of human IGROV1 cells after 48 hrs by SRB assay; type: functional; details: IGROV-1, 48 h; outline: as §1
[12] = system: NCI/ADR-RES; test: Growth inhibition of human NCI/ADR-RES cells after 48 hrs by SRB assay; type: functional; outline: as §1
[13] = system: 786-0; test: Growth inhibition of human 786-0 cells after 48 hrs by SRB assay; type: functional; details: 786-0, 48 h; outline: as §1
[14] = system: A498; test: Growth inhibition of human A498 cells after 48 hrs by SRB assay; type: functional; details: A498, 48 h; outline: as §1
[15] = system: TK-10; test: Growth inhibition of human TK10 cells after 48 hrs by SRB assay; type: functional; details: TK-10, 48 h; outline: as §2
[16] = system: MCF7; test: Growth inhibition of human MCF7 cells after 48 hrs by SRB assay; type: functional; details: MCF7, 48 h; outline: as §1
[17] = system: MDA-MB-231; test: Growth inhibition of human MDA-MB-231 cells after 48 hrs by SRB assay; type: functional; details: MDA-MB-231, 48 h; outline: as §1
[18] = system: BT-549; test: Growth inhibition of human BT549 cells after 48 hrs by SRB assay; type: functional; details: BT-549, 48 h; outline: as §1
[19] = system: MDA-MB-468; test: Growth inhibition of human MDA-MB-468 cells after 48 hrs by SRB assay; type: functional; details: MDA-MB-468, 48 h; outline: as §1
[20] = system: NCI-H322M; test: Cytotoxicity against human NCI-H322M cells after 48 hrs by SRB assay; type: cell-based
Outline: (§3)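 NCI-60 five-dose screen in RPMI 1640 with 5% FBS and 2 mM L-glutamine; 5000–40,000 cells/well, 24 h pre-incubation. DMSO stocks diluted to 0.01, 0.1, 1, 10 and 100 μM final; 48 h at 37 °C, 5% CO2. Fixed with TCA (10% final adherent, 16% suspension), stained with 0.4% SRB, A515. GI50, TGI and LC50 taken from time-zero, control and test absorbances.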

[21] = system: NCI-H23; test: Cytotoxicity against human NCI-H23 cells after 48 hrs by SRB assay; type: cell-based; details: nci-h23, 48 h; outline: as §3
[22] = system: A549; test: Cytotoxicity against human A549 cells after 48 hrs by SRB assay; type: cell-based; details: a549, 48 h; outline: as §3
[23] = system: HL-60(TB); test: Cytotoxicity against human HL-60(TB) cells after 48 hrs by SRB assay; type: cell-based; outline: as §3
[24] = system: HCT-116; test: Cytotoxicity against human HCT116 cells after 48 hrs by SRB assay; type: cell-based; details: hct-116, 48 h; outline: as §3
[25] = system: SNB-75; test: Cytotoxicity against human SNB75 cells after 48 hrs by SRB assay; type: cell-based; details: snb-75, 48 h
Outline: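 NCI-60 five-dose screen. Cells grown in RPMI 1640 with 5% FBS and 2 mM L-glutamine and pre-incubated 24 h; a time-zero plate is TCA-fixed. Drug added at 0.01, 0.1, 1, 10 and 100 µM (DMSO stock) for 48 h at 37 °C, 5% CO2. Fixed with cold TCA (10% final for adherent, 16% for suspension cells), stained with 0.4% SRB, A515. GI50, TGI and LC50 taken from dose-response curves.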

[26] = system: Malme-3M; test: Cytotoxicity against human MALME-3M cells after 48 hrs by SRB assay; type: cell-based; outline: as §3
[27] = system: SK-MEL-2; test: Cytotoxicity against human SK-MEL-2 cells after 48 hrs by SRB assay; type: cell-based; details: sk-mel-2, 48 h; outline: as §3
[28] = system: IGROV-1; test: Cytotoxicity against human IGROV1 cells after 48 hrs by SRB assay; type: cell-based; details: igrov-1, 48 h; outline: as §3
[29] = system: NCI/ADR-RES; test: Cytotoxicity against human NCI/ADR-RES cells after 48 hrs by SRB assay; type: cell-based; outline: as §3
[30] = system: A498; test: Cytotoxicity against human A498 cells after 48 hrs by SRB assay; type: cell-based; details: a498, 48 h; outline: as §3
[31] = system: RXF 393; test: Cytotoxicity against human RXF393 cells after 48 hrs by SRB assay; type: cell-based; details: rxf 393, 48 h; outline: as §3
[32] = system: SN12C; test: Cytotoxicity against human SN12C cells after 48 hrs by SRB assay; type: cell-based; outline: as §3
[33] = system: MCF7; test: Cytotoxicity against human MCF7 cells after 48 hrs by SRB assay; type: cell-based; details: mcf7, 48 h; outline: as §3
[34] = Cytotoxicity against human Hs 578T cells after 48 hrs by SRB assay; type: cell-based; outline: as §3

With `O=c1c2ccccc2nc(-c2ccco2)n1/N=C/c1ccccc1Cl` the GI50 [1] was 23.8 µM, the TGI [1] was over 100 µM and the GI50 [2] was over 100 µM. For the same compound, the TGI [2] was over 100 µM, the GI50 [3] was over 100 µM and the TGI [3] was over 100 µM. For the same compound, the GI50 [4] was 7.87 µM, the TGI [4] was over 100 µM and the GI50 [5] was 3.45 µM. It also gave a TGI [5] of 8.41 µM, a GI50 [6] of 2.14 µM and a TGI [6] of 6.45 µM. For the same compound, the GI50 [7] was 4.1 µM, the TGI [7] was 7.51 µM and the GI50 [8] was 4.12 µM. The TGI [8] was 32.3 µM, the GI50 [9] was 5.56 µM and the TGI [9] was 31.8 µM. The GI50 [10] was 8.34 µM, the TGI [10] was over 100 µM and the GI50 [11] was 6.12 µM. It also gave a TGI [11] of over 100 µM, a GI50 [12] of 2.45 µM and a TGI [12] of 8.78 µM. The GI50 [13] was 3.94 µM, the TGI [13] was 14.9 µM and the GI50 [14] was 5.76 µM. For the same compound, the TGI [14] was 16.7 µM, the GI50 [15] was 7.84 µM and the TGI [15] was over 100 µM. The GI50 [16] was 5.29 µM, the TGI [16] was over 100 µM and the GI50 [17] was 3.13 µM. The TGI [17] was 7.84 µM, the GI50 [18] was 2.92 µM and the TGI [18] was 6.8 µM. For the same compound, the GI50 [19] was 9.96 µM, the TGI [19] was over 100 µM and the LC50 [20] was over 100 µM. The LC50 [21] was over 100 µM, the LC50 [22] was over 100 µM and the LC50 [23] was over 100 µM. The LC50 [24] was over 100 µM, the LC50 [25] was over 100 µM and the LC50 [26] was over 100 µM. The LC50 [27] was over 100 µM, the LC50 [28] was over 100 µM and the LC50 [29] was 52.7 µM. It also gave an LC50 [30] of over 100 µM, an LC50 [31] of over 100 µM and an LC50 [32] of over 100 µM. For the same compound, the LC50 [33] was over 100 µM and the LC50 [34] was over 100 µM.
